Data on 15 compounds can be found in ChEMBL document CHEMBL3779809, “Bioactive Enmein-Type ent-Kaurane Diterpenoids from Isodon phyllostachys” (J Nat Prod, 2016).

The source made the active and inactive calls. No cut-off for these calls is given here.

Test [1] in a line: Cytotoxicity against human SMMC7721 cells assessed as cell viability after 48 hrs by MTS assay. The test is classed as functional, cell-based. The following applies: SMMC-7721, 48 h. The gist of the method: (§1)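 Cells grown in RPMI-1640 or DMEM with 10% FBS at 37 °C, 5% CO2. Seeded, incubated 12 h, then exposed to a range of concentrations in triplicate for 48 h. Viability read by MTS reduction to formazan. IC50 calculated by Reed and Muench method; cis-platin positive control.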
(Tetrazolium dyes change colour on reduction, which living cells bring about.)

In test [2] the test system is SMMC-7721. Description: Cytotoxicity against human SMMC7721 cells assessed growth inhibition at 40 uM after 48 hrs by MTS assay relative to control. The test is classed as functional. The essentials: (§2)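 Cultured in RPMI-1640 or DMEM with 10% FBS at 37 °C under 5% CO2. Cells seeded, given 12 h at 37 °C, then treated with compound at 40 μM for 48 h. Growth inhibition measured by MTS assay (formazan colorimetry).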

Test [3] deals with MCF7. Description: Cytotoxicity against human MCF7 cells assessed as cell viability after 48 hrs by MTS assay. The class given is functional, cell-based. The settings on record: MCF7, 48 h. The gist of the method: as §1
In test [4] the test system is A549. Kind of test: Cytotoxicity against human A549 cells assessed as cell viability after 48 hrs by MTS assay. The settings on record: A549, 48 h. The test is classed as functional, cell-based. The essentials:
as §1

The subject of test [5] is A549. Kind of test: Cytotoxicity against human A549 cells assessed growth inhibition at 40 uM after 48 hrs by MTS assay relative to control. The class given is functional. The gist of the method:
as §2

The test system of test [6] is SW480. Kind of test: Cytotoxicity against human SW480 cells assessed as cell viability after 48 hrs by MTS assay. The class given is functional, cell-based. The following applies: SW480, 48 h. The gist of the method:
as §1

The nature of test [7]: Cytotoxicity against human HL60 cells assessed as cell viability after 48 hrs by MTS assay. The test is classed as functional, cell-based. The following applies: HL-60, 48 h. The gist of the method: as §1
The test system of test [8] is SW480. Kind of test: Cytotoxicity against human SW480 cells assessed growth inhibition at 40 uM after 48 hrs by MTS assay relative to control. The test is classed as functional. The essentials:
as §2

For test [9], the system named is HL-60. Description: Cytotoxicity against human HL60 cells assessed growth inhibition at 40 uM after 48 hrs by MTS assay relative to control. The class given is functional. The essentials:
as §2

The test system of test [10] is MCF7. Description: Cytotoxicity against human MCF7 cells assessed growth inhibition at 40 uM after 48 hrs by MTS assay relative to control. The class given is functional. The essentials:
as §2

The IC50 is the point on the concentration scale where inhibition reaches its midpoint. Regarding `C=C1[C@H]2CC[C@@H]3[C@](C2)(C(=O)O[C@H]2C[C@@H]4OC5O[C@@H](O)[C@H](C4(C)C)[C@@]523)[C@@H]1O`, the IC50 in test [1], in test [3], in [4], in test [6] and in test [7] was greater than 40 µM in each case. Further, the “growth inhibition (GI)” value in test [2], in [5], in test [8], in test [9] and in test [10] was “inactive” each time.

In the case of `C[C@H]1C(=O)[C@]23C[C@@H]1CC[C@H]2C12[C@H](O)OC[C@@H]1C(C)(C)CC[C@@H]2OC3=O` (stereo not given in full), the IC50 in [1], in test [3], in test [4], in test [6] and in test [7] was greater than 40 µM throughout. Moreover, the “growth inhibition (GI)” value in test [2], in test [5], in test [8], in test [9] and in test [10] was “inactive” throughout.

Consider `C[C@H]1C(=O)[C@]23C[C@@H]1CC[C@H]2C12[C@H](CCC(C)(C)[C@H]1CO[C@@H]2O)OC3=O` (stereo not given in full), for which the IC50 in test [1], in test [3], in test [4], in [6] and in test [7] was greater than 40 µM throughout. In addition, the “growth inhibition (GI)” value in [2], in test [5], in test [8], in [9] and in test [10] was “inactive” in each case.

In the case of `C[C@H]1C(=O)[C@]23C[C@@H]1CC[C@H]2C12C(O)O[C@@H](O)[C@@H]1C(C)(C)CC[C@@H]2OC3=O` (stereo not given in full), the IC50 in [1], in test [3], in test [4], in [6] and in [7] was greater than 40 µM throughout. Also, the “growth inhibition (GI)” value in test [2], in test [5], in test [8], in test [9] and in test [10] was “inactive” each time.

`COC[C@H]1C(=O)[C@]23C[C@@H]1C[C@@H](O)[C@H]2C12CO[C@@H](O)[C@@H]1C(C)(C)CC[C@@H]2OC3=O` (stereo not given in full): the IC50 in [1], in test [3], in [4], in [6] and in [7] was greater than 40 µM in each case. Further, the “growth inhibition (GI)” value in test [2], in test [5], in [8], in test [9] and in test [10] was “inactive” each time.

As for `C[C@@H]1C(=O)[C@]23C[C@@H]1CC[C@H]2C12CO[C@@H](O)[C@@H]1C(C)(C)CC[C@@H]2OC3=O` (stereo not given in full), the IC50 in test [1], in test [3], in test [4], in [6] and in [7] was greater than 40 µM throughout. Also, the “growth inhibition (GI)” value in test [2], in test [5], in test [8], in test [9] and in test [10] was “inactive” each time.

Consider `C[C@]12CC[C@@H]3OC(=O)[C@@]45C[C@H](C[C@@H](O)[C@@H]4[C@]34CO[C@H](OC1)[C@H]24)[C@@]1(CCC2=C(O1)[C@]13C[C@@H]2C[C@@H](O)[C@@H]1[C@]12CO[C@@H]4OC[C@](C)(CC[C@@H]1OC3=O)[C@@H]42)C5=O`, for which the IC50 in [1], in test [3], in [4], in test [6] and in test [7] was greater than 40 µM each time. In addition, the “growth inhibition (GI)” value in [2], in test [5], in test [8], in [9] and in [10] was “inactive” each time.

Turning to `CO[C@@H]1OC(O)C23[C@H](CCC(C)(C)[C@@H]12)OC(=O)[C@@]12C[C@H](CC[C@@H]31)[C@@H](C)C2=O` (stereo not given in full), the IC50 in test [1], in test [3], in test [4], in [6] and in [7] was greater than 40 µM in each case. The “growth inhibition (GI)” value in [2], in test [5], in test [8], in test [9] and in test [10] was “inactive” in each case.

For `C=C1C(=O)[C@]23C[C@@H]1C[C@@H](O)[C@H]2C12C(O)O[C@@H]4OC(O)[C@](C)(CC[C@@H]1OC3=O)[C@@H]42` (stereo not given in full), the IC50 in test [1], in [3], in test [4], in [6] and in test [7] was greater than 40 µM each time. The “growth inhibition (GI)” value in test [2], in test [5], in [8], in [9] and in test [10] was “inactive” each time.

Turning to `C[C@H]1C(=O)[C@]23C[C@@H]1CC[C@H]2C12CO[C@@H](O)[C@@H]1C(C)(C)CC[C@@H]2OC3=O` (stereo not given in full), the IC50 in test [1], in test [3], in test [4], in test [6] and in test [7] was greater than 40 µM throughout. Further, the “growth inhibition (GI)” value in [2], in [5], in test [8], in test [9] and in test [10] was “inactive” throughout.

As to `C[C@H]1C(=O)[C@]23C[C@@H]1C[C@@H](O)[C@H]2C12CO[C@@H](O)[C@@H]1C(C)(C)CC[C@@H]2OC3=O` (stereo not given in full), the IC50 in [1], in test [3], in test [4], in test [6] and in test [7] was greater than 40 µM each time. Moreover, the “growth inhibition (GI)” value in [2], in [5], in test [8], in test [9] and in test [10] was “inactive” throughout.

With `COC[C@@H]1C(=O)[C@]23C[C@@H]1C[C@@H](O)[C@H]2C12CO[C@@H](O)[C@@H]1C(C)(C)CC[C@@H]2OC3=O` (stereo not given in full), the IC50 in test [1], in test [3], in test [4], in test [6] and in test [7] was greater than 40 µM in each case. Moreover, the “growth inhibition (GI)” value in test [2], in [5], in [8], in test [9] and in test [10] was “inactive” each time.

In the case of `C=C1C(=O)[C@]23C[C@@H]1C[C@@H](O)[C@H]2C12CO[C@@H](O)[C@@H]1C(C)(C)[C@@H](O)C[C@@H]2OC3=O` (stereo not given in full), the IC50 in test [1], in test [3], in test [4], in test [6] and in test [7] was greater than 40 µM throughout. For the same compound, the “growth inhibition (GI)” value in test [2], in test [5], in test [8], in test [9] and in [10] was “inactive” each time.

On to `C[C@H]1C(=O)[C@]23C[C@@H]1CC[C@H]2C12CO[C@@H](O)[C@@H]1C(C)(C)[C@@H](O)C[C@@H]2OC3=O` (stereo not given in full), for which the IC50 in test [1], in [3], in test [4], in test [6] and in test [7] was greater than 40 µM each time. Besides, the “growth inhibition (GI)” value in test [2], in test [5], in test [8], in test [9] and in test [10] was “inactive” each time.

For `CC1(C)[C@@H]2C[C@@H]3OC(=O)[C@@]45C[C@H](CC[C@H]4[C@]34C(O[C@@H](O)[C@H]14)O2)[C@](C)(O)C5=O`, the IC50 in test [1], in test [3], in [4], in test [6] and in test [7] was greater than 40 µM throughout. In addition, the “growth inhibition (GI)” value in test [2], in test [5], in test [8], in test [9] and in test [10] was “inactive” each time.
